The text below walks through data of ChEMBL document CHEMBL1153453, “Schiff bases of 3-formylchromone as thymidine phosphorylase inhibitors” (Bioorg Med Chem, 2009).

The test has as its target Thymidine phosphorylase (Escherichia coli K-12, UniProt P07650). As to the kind of experiment: Inhibition of Escherichia coli thymidine phosphorylase. As to conditions: for pIC50: read-out: IC50; call rule not given here. Summed up:
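E. coli thymidine phosphorylase, 0.05 or 0.002 U, in potassium phosphate buffer pH 7.4, preincubated with test compound 10 min at 25 °C. A 290 nm pre-read was then taken, substrate added (1.5 mM stock), and absorbance at 290 nm read after 10, 20 and 30 min. Increasing compound concentrations were tested in triplicate. IC50 was calculated from the inhibition data.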

pIC50: −log10 of the molar value.

Sequence of Thymidine phosphorylase (P07650 whole entry): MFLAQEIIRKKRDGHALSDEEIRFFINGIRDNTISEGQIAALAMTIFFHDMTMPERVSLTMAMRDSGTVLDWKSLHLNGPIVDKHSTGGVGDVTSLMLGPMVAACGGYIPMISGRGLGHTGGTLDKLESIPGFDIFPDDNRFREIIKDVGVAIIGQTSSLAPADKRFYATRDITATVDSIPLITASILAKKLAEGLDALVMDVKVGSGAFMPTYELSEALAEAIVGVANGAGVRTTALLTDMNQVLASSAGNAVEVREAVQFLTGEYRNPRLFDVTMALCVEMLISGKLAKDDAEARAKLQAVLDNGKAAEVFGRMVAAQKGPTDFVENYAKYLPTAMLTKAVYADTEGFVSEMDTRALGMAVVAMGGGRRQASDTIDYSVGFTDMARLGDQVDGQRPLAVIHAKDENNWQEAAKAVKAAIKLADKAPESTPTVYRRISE

One may read the pIC50 as −log10 of the IC50, conventionally taken in molar units. For the compound `CCC(=O)N/N=C/c1coc2ccccc2c1=O`, the pIC50 was 3.84.
Still for that read-out and setting: the value for `O=c1c(/C=N/c2ncccc2O)coc2ccccc12` was 3.47.
For the compound `O=c1c(/C=N/c2ccncc2)coc2ccccc12`, the IC50 entry is “Not Active”.
In the case of `O=c1c(/C=N/C(CO)Cc2ccccc2)coc2ccccc12` (configuration not stated), the pIC50 is 3.33.
Still for that read-out and setting: the same measure for `Cc1cccc([N+](=O)[O-])c1/N=C/c1coc2ccccc2c1=O`: 3.32.
Still for that read-out and setting: the same measure for `O=c1c(/C=N/CC/N=C/c2coc3ccccc3c2=O)coc2ccccc12`: 3.82.
Turning to `COc1cc([N+](=O)[O-])ccc1/N=C/c1coc2ccccc2c1=O`, the IC50 entry was “Not Active”.
Consider `O=c1c(/C=N/c2ccc(Cl)cc2Cl)coc2ccccc12`, for which the pIC50 is 4.39.
With `O=C(c1ccccc1)c1cc(Cl)ccc1/N=C/c1coc2ccccc2c1=O`, the pIC50 was 4.12.
Turning to `Cc1ccc(/N=C/c2coc3ccccc3c2=O)cc1`, the IC50 result is reported as “Not Active”.
Same read-out and setting: the same measure for `Cc1cccc(C)c1/N=C/c1coc2ccccc2c1=O`: “Not Active”.
With `CC(C)(C)NC(NC(C)(C)C)c1coc2ccccc2c1=O`, the IC50 result was “Not Active”.
For the compound `COc1cc(/N=C/c2coc3ccccc3c2=O)ccc1C`, the pIC50 is 4.70.
For `COc1cccc(/N=C/c2coc3ccccc3c2=O)c1`, the IC50 entry was “Not Active”.
`O=c1c(/C=N/c2cccnc2)coc2ccccc12`: the IC50 result is reported as “Not Active”.
Regarding `O=C(O)c1ccccc1/N=C/c1coc2ccccc2c1=O`, the IC50 entry was “Not Active”.
For the compound `Cc1cccc(/N=C/c2coc3ccccc3c2=O)c1`, the pIC50 is 4.17.
